Measured values reported in ChEMBL document CHEMBL3351352, “Discovery of a novel series of potent MK2 non-ATP competitive inhibitors using 1,2-substituted azoles as cis-amide isosteres” (Bioorg Med Chem Lett, 2014).
Each block holds one molecule with its values, some of them ahead of it. Calls of active or inactive are those of the source. No cut-off for these calls is given here.

Tests used:
[1] = molecular target: Cyclin-dependent kinase 2 (Homo sapiens, UniProt P24941); test: Inhibition of CDK2 (unknown origin)
[2] = molecular target: RAC-alpha serine/threonine-protein kinase (Homo sapiens, UniProt P31749); test: Inhibition of AKT1 (unknown origin)
Sequence of RAC-alpha serine/threonine-protein kinase (P31749 whole entry): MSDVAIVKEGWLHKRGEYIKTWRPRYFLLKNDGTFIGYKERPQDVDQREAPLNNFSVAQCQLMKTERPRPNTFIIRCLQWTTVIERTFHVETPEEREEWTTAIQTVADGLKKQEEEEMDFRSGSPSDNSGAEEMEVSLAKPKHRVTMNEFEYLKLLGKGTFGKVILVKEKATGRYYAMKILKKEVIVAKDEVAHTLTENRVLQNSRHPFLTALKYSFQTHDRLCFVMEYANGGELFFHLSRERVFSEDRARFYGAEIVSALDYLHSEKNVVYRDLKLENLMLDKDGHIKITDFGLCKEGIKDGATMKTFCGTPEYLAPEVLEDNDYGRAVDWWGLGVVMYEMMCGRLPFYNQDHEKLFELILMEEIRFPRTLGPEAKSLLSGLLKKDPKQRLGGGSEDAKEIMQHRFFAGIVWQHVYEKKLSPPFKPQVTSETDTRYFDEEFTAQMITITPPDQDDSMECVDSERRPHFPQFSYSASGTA

[3] = molecular target: Hepatocyte growth factor receptor (Homo sapiens, UniProt P08581); test: Inhibition of MET (unknown origin)
Sequence of Hepatocyte growth factor receptor (P08581 whole entry): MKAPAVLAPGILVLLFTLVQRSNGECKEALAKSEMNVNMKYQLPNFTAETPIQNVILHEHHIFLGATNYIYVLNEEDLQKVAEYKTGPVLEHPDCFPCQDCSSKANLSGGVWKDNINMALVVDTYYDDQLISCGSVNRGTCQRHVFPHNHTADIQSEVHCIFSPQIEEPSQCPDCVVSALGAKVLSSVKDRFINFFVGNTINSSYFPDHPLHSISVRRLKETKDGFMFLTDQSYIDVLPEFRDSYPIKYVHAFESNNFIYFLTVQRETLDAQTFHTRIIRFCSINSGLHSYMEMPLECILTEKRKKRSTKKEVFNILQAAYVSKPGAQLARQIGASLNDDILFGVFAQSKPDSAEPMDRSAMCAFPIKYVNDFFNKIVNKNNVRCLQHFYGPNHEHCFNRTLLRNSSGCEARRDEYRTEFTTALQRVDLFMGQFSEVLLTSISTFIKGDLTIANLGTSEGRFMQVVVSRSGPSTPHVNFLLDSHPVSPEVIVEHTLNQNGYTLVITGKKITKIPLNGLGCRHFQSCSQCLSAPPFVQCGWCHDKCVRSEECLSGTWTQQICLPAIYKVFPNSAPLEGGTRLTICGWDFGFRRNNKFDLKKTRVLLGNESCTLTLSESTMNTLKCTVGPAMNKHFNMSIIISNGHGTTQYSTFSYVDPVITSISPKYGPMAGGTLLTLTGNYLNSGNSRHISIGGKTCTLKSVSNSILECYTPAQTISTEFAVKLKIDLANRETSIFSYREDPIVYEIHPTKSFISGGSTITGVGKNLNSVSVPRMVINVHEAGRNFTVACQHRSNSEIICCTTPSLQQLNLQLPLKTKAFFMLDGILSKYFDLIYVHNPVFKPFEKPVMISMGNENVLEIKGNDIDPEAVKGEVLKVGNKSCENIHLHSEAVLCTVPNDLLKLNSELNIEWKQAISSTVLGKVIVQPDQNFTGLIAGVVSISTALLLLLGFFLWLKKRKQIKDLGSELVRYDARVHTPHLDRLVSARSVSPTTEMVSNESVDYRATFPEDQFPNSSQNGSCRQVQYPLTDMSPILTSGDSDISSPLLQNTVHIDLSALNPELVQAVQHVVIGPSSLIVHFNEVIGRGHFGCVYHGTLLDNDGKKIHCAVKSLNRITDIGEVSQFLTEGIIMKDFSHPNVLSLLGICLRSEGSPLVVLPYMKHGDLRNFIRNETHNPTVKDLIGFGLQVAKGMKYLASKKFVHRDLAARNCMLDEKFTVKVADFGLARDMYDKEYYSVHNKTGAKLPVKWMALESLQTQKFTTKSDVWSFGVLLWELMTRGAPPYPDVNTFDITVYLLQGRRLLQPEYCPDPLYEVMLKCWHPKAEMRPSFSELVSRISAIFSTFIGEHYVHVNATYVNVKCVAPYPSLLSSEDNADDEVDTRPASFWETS

[4] = Protein binding in human plasma; assay type: ADME, cell-free; details: read-out: PPB (converted)
[5] = system: THP-1; test: Inhibition of LPS-induced TNFalpha production in human THP1 cells pre-incubated for 30 mins before LPS challenge measured 3 hrs after LPS addition
[6] = molecular target: Tyrosine-protein kinase JAK2 (Homo sapiens, UniProt O60674); test: Inhibition of JAK2 (unknown origin)
Sequence of Tyrosine-protein kinase JAK2 (O60674 whole entry): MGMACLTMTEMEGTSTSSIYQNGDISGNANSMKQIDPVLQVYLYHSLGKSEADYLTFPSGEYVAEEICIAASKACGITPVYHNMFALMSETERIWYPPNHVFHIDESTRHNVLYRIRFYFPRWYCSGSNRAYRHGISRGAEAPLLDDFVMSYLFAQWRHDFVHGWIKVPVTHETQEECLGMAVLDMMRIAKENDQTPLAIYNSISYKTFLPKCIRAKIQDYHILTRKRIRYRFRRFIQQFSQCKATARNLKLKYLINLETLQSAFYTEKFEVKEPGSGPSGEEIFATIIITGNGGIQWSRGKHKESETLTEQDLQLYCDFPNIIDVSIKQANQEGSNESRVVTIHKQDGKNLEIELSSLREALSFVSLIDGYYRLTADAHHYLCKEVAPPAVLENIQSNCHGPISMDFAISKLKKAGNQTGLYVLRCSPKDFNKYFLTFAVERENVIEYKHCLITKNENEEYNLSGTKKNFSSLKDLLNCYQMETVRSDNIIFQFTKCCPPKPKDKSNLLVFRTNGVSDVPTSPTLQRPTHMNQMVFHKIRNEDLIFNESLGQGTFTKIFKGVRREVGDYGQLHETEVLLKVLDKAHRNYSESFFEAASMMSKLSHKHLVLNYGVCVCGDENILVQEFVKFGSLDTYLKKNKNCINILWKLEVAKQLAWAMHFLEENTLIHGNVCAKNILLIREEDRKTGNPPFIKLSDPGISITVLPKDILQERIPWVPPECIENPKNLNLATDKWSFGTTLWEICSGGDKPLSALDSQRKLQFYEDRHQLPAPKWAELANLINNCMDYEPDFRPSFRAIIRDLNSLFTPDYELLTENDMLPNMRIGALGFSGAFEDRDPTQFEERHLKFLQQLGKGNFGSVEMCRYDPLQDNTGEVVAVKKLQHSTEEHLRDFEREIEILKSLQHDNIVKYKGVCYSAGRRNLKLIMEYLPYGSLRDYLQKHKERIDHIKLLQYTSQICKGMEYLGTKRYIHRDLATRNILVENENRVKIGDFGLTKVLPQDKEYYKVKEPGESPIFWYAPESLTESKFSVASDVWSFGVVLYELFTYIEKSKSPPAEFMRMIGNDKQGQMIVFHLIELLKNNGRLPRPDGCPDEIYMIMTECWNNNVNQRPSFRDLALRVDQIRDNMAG

[7] = molecular target: Serine/threonine-protein kinase 3 (Homo sapiens, UniProt Q13188); test: Inhibition of MST2 (unknown origin)
Sequence of Serine/threonine-protein kinase 3 (Q13188 whole entry): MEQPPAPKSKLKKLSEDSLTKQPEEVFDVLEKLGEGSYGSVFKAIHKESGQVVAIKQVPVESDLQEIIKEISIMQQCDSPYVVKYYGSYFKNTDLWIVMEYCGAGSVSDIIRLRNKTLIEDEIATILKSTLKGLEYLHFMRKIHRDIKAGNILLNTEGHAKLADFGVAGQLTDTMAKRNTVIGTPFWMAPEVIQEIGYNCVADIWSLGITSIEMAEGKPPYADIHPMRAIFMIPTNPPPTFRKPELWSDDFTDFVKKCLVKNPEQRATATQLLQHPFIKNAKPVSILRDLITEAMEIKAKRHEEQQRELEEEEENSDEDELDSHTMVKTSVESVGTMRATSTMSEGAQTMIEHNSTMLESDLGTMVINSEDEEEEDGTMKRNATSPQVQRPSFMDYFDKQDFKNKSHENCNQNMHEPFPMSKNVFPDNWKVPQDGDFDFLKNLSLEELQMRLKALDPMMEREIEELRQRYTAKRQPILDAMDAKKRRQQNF

[8] = molecular target: Tyrosine-protein kinase Lck (Homo sapiens, UniProt P06239); test: Inhibition of LCK (unknown origin)
[9] = molecular target: T1, MAP kinase-activated protein kinase 2 (Homo sapiens, UniProt P49137); test: Non-ATP competitive inhibition of MK2 (unknown origin) incubated for 30 mins in presence of 1 uM and 100 uM ATP by MK2 IMAP assay
Method in brief: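 Inhibitor, ATP and MK2 (final 50 pM) were preincubated 30 min. TAMRA-labelled peptide (final 100 nM) was added for 30 min; final DMSO was 1%. Progressive binding reagent stopped the reaction (30 min); read at ex 530/em 580 nm. Values are means of duplicates or triplicates.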

[10] = molecular target: T1, MAP kinase-activated protein kinase 2; test: Inhibition of MK2 in human THP1 cells assessed as reduction in LPS-induced HSP27 Ser78 phosphorylation after 60 mins; assay type: cell-based, THP-1
Target sequence in this assay (P49137 whole entry): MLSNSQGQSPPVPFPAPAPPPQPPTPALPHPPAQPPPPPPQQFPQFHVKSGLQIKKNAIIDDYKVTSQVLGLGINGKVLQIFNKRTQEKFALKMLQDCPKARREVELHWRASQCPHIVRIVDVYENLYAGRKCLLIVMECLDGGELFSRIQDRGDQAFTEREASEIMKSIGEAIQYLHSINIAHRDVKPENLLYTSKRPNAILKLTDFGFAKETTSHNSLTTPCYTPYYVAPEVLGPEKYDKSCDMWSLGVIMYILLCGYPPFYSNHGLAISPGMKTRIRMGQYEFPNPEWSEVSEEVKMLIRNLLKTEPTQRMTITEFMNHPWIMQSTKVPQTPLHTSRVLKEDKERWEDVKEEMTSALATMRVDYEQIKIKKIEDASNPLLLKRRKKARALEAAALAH

[11] = molecular target: Vascular endothelial growth factor receptor 2 (Homo sapiens, UniProt P35968); test: Inhibition of KDR (unknown origin)
[12] = molecular target: Glycogen synthase kinase-3 beta (Homo sapiens, UniProt P49841); test: Inhibition of GSK3B (unknown origin)
[13] = molecular target: Serine/threonine-protein kinase PLK3 (Homo sapiens, UniProt Q9H4B4); test: Inhibition of PLK3 (unknown origin)
[14] = molecular target: Testis-specific serine/threonine-protein kinase 2 (Homo sapiens, UniProt Q96PF2); test: Inhibition of TSSK2 (unknown origin)
Sequence of Testis-specific serine/threonine-protein kinase 2 (Q96PF2 whole entry): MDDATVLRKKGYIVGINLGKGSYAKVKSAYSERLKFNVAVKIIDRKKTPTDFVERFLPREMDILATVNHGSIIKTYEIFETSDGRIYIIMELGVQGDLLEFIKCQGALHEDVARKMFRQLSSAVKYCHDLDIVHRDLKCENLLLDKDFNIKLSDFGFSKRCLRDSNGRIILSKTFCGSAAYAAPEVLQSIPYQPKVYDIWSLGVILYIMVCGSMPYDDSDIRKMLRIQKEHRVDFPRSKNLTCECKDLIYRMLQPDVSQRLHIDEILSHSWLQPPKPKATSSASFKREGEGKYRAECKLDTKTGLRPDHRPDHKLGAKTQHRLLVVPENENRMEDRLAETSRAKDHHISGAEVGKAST

[15] = molecular target: Rho-associated protein kinase 2 (Homo sapiens, UniProt O75116); test: Inhibition of ROCK2 (unknown origin)
[16] = molecular target: T1, MAP kinase-activated protein kinase 2; test: Inhibition of MK2 (unknown origin) incubated for 30 mins by MK2 IMAP assay
Target sequence in this assay (P49137 whole entry): as the sequence (P49137 whole entry) above

[17] = molecular target: Protein kinase C alpha type (Homo sapiens, UniProt P17252); test: Inhibition of PKCA (unknown origin)
[18] = molecular target: Ribosomal protein S6 kinase alpha-3 (Homo sapiens, UniProt P51812); test: Inhibition of RSK2 (unknown origin)
Sequence of Ribosomal protein S6 kinase alpha-3 (P51812 whole entry): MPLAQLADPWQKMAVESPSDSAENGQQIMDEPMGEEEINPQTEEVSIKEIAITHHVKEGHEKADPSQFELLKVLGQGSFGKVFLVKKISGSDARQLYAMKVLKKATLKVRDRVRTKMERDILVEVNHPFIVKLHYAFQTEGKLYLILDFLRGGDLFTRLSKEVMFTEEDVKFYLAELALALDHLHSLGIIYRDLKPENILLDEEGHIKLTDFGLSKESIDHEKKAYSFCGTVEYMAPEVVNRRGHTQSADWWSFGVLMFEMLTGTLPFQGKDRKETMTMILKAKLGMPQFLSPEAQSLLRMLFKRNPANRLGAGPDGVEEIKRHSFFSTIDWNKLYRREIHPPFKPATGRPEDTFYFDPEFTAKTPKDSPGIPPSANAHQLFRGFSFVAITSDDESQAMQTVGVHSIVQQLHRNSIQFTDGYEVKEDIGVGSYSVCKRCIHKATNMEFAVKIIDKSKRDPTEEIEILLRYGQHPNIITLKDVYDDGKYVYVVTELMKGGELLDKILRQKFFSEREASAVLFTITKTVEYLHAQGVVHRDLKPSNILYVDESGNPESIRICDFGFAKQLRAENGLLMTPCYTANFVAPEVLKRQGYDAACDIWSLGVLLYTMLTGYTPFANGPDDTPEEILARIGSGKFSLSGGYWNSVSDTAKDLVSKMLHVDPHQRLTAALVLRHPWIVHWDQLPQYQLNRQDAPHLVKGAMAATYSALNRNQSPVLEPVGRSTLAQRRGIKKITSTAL

[19] = molecular target: Insulin-like growth factor 1 receptor (Homo sapiens, UniProt P08069); test: Inhibition of IGF1R (unknown origin)
[20] = molecular target: Serine/threonine-protein kinase Nek2 (Homo sapiens, UniProt P51955); test: Inhibition of NEK2 (unknown origin)
[21] = Permeability in human Caco2 cells; assay type: ADME, cell-based; details: Caco-2, read-out: permeability
[22] = molecular target: Receptor-type tyrosine-protein kinase FLT3 (Homo sapiens, UniProt P36888); test: Inhibition of FLT3 (unknown origin)
[23] = molecular target: Ephrin type-B receptor 4 (Homo sapiens, UniProt P54760); test: Inhibition of EPHB4 (unknown origin)
[24] = AUC (0 to 6 hrs) in Sprague-Dawley rat at 10 mg/kg, po; assay type: ADME, organism-based; design: time < 6 hr, dose 10 mg/kg, route oral; details: plasma
Method in brief: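 Sprague–Dawley rats were dosed orally with the compound in 20% HPBCD vehicle. AUC was calculated over 0 to 6 h.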

[25] = molecular target: Casein kinase I isoform delta (Homo sapiens, UniProt P48730); test: Inhibition of CSNK1D (unknown origin)
[26] = molecular target: Serine/threonine-protein kinase Chk1 (Homo sapiens, UniProt O14757); test: Inhibition of CHK1 (unknown origin)
[27] = molecular target: Calcium/calmodulin-dependent protein kinase type IV (Homo sapiens, UniProt Q16566); test: Inhibition of CAMK4 (unknown origin)
[28] = molecular target: Epidermal growth factor receptor (Homo sapiens, UniProt P00533); test: Inhibition of EGFR (unknown origin)
[29] = molecular target: Mitogen-activated protein kinase 1 (Homo sapiens, UniProt P28482); test: Inhibition of ERK2 (unknown origin)
[30] = molecular target: Interleukin-1 receptor-associated kinase 4 (Homo sapiens, UniProt Q9NWZ3); test: Inhibition of IRAK4 (unknown origin)
[31] = molecular target: Inhibitor of nuclear factor kappa-B kinase subunit beta (Homo sapiens, UniProt O14920); test: Inhibition of IKKB (unknown origin)

IC50 [1]: > 30 µM | IC50 [2]: > 15 µM | IC50 [3]: > 30 µM | fraction unbound [4]: 0.028 | IC50 [5]: 0.8 µM | IC50 [6]: > 30 µM | IC50 [7]: > 30 µM | IC50 [8]: > 30 µM | inhibition [9]: Active | IC50 [10]: 2.14 µM | IC50 [11]: > 30 µM | IC50 [12]: > 30 µM | IC50 [13]: > 30 µM | IC50 [14]: > 30 µM | IC50 [15]: > 20 µM | IC50 [16]: 0.0255 µM | IC50 [17]: > 30 µM | IC50 [18]: > 30 µM | IC50 [19]: > 30 µM | IC50 [20]: > 30 µM | Papp [21]: 5 ×10⁻⁶ cm/s | IC50 [22]: > 30 µM | IC50 [23]: > 30 µM | AUC(0-t) at 6 h [24]: 13.3 µM·h | IC50 [25]: > 30 µM | IC50 [26]: > 30 µM | IC50 [27]: > 30 µM | IC50 [28]: > 30 µM | IC50 [29]: > 30 µM | IC50 [30]: > 30 µM | IC50 [31]: > 30 µM
Compound: Clc1ccc(-c2ccc(-c3nccn3-c3ccc(N4CCNCC4)cc3)o2)cc1

fraction unbound [4]: 0.016 | IC50 [5]: 1.49 µM | Papp [21]: < 0.1 ×10⁻⁶ cm/s
Compound: O=C1c2oc(-c3ccc(Cl)cc3)cc2Cc2cc(N3CCNCC3)ccc2N1Cc1ccccc1-c1cncnc1
